Converted amounts (≈) assume the structure as drawn.

One assay concerns Human alphaherpesvirus 2. The experiment in a line: Antiviral activity against herpes simplex virus-2 (HSV-2) Ms strain in HEL ([…]) cells. The class given is functional. The note with it: Human alphaherpesvirus 2, HEL; read-out: ED50 (the source's name). The method, boiled down: (§1)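 Plaque reduction assay in HEL cells. Strains: HSV-1 VR-3, HSV-2 MS, HCMV AD 169. Run as described earlier.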

Another assay concerns Human betaherpesvirus 5. Nature of the assay: Antiviral activity against human cytomegalovirus (HCMV) AD 169 strain HEL ([…]) cells. The note with it: Human betaherpesvirus 5, HEL; read-out: ED50 (the source's name). The class given is functional. The method, boiled down:
as §1

The test system of a further assay is Human alphaherpesvirus 1. Nature of the assay: Antiviral activity against herpes simplex virus-1 VR-3 strain in HEL ([…]) cells. The class given is functional. The following applies: Human alphaherpesvirus 1, HEL; read-out: ED50 (the source's name). The procedure, abridged: as §1
The subject of a further assay is CCRF-HSB-2. The experiment in a line: Antiproliferative effects on CCRF-HSB-2 (human leukemia) cells. The class given is functional, cell-based. The procedure, abridged: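 CCRF-HSB-2 cells at 1.1 × 10⁵ cells/mL in RPMI 1640 + 10% FBS. Compound added in medium or PBS as serial 0.5 log₁₀ dilutions. Incubated 3 days at 37 °C, 5% CO₂. MTT then added for another 4 h; formazan solubilized in acidic DMF/SDS. A570 read against 690 nm reference. IC50 read graphically from dose-inhibition curve.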

The next assay concerns Human alphaherpesvirus 3. The experiment in a line: Antiviral activity against varicella zoster virus (VZV) Oka strain in HEL ([…]) cells. The following applies: Human alphaherpesvirus 3, HEL; read-out: ED50 (the source's name). The class given is functional.

Broadly, the IC50 is the concentration needed to halve the response being measured. Lower therefore signals higher potency. Regarding `O=c1[nH]c(=O)n([C@@H]2S[C@H](CO)[C@@H](O)[C@@H]2O)cc1/C=C/Cl`, the EC50 in the assay on Human alphaherpesvirus 2 was 71 µg/mL (≈ 221 µM); in the assay on Human betaherpesvirus 5 it was greater than 50 µg/mL; in the assay on Human alphaherpesvirus 1, 0.97 µg/mL (≈ 3.02 µM); with Human alphaherpesvirus 3, greater than 50 µg/mL. Moreover, the half-inhibitory concentration (IC50) with CCRF-HSB-2 is greater than 100 µg/mL.
Consider `O=c1[nH]c(=O)n([C@H]2S[C@H](CO)[C@@H](O)[C@@H]2O)cc1I`, for which the EC50 was greater than 100 µg/mL with Human alphaherpesvirus 2, greater than 50 µg/mL with Human betaherpesvirus 5, greater than 100 µg/mL in the assay with Human alphaherpesvirus 1 and greater than 50 µg/mL in the assay on Human alphaherpesvirus 3. Also, the half-inhibitory concentration (IC50) with CCRF-HSB-2 is greater than 100 µg/mL.
On to `Nc1nc(O)c2ncn([C@@H]3S[C@H](CO)[C@@H](O)[C@@H]3O)c2n1`, for which the EC50 in the assay on Human alphaherpesvirus 2 stood at 0.59 µg/mL (≈ 1.97 µM); with Human betaherpesvirus 5, 0.01 µg/mL (≈ 0.0334 µM); with Human alphaherpesvirus 1, 0.49 µg/mL (≈ 1.64 µM); in the assay with Human alphaherpesvirus 3, 0.11 µg/mL (≈ 0.368 µM). The same compound gave an IC50 with CCRF-HSB-2 of 0.29 µg/mL (≈ 0.969 µM).
In the case of `Nc1nc(N)c2ncn([C@H]3S[C@H](CO)[C@@H](O)[C@@H]3O)c2n1`, the EC50 in the assay with Human alphaherpesvirus 2 was greater than 100 µg/mL; in the assay on Human betaherpesvirus 5, greater than 50 µg/mL; in the assay with Human alphaherpesvirus 1, greater than 100 µg/mL; in the assay with Human alphaherpesvirus 3, greater than 50 µg/mL. The compound also had an IC50 in the assay on CCRF-HSB-2 greater than 100 µg/mL.
Consider `O=c1[nH]c(=O)n([C@H]2S[C@H](CO)[C@@H](O)[C@@H]2O)cc1/C=C/Cl`, for which the EC50 is greater than 100 µg/mL in the assay with Human alphaherpesvirus 2, greater than 50 µg/mL in the assay with Human betaherpesvirus 5, greater than 100 µg/mL in the assay on Human alphaherpesvirus 1 and greater than 50 µg/mL in the assay on Human alphaherpesvirus 3. Further, the half-inhibitory concentration (IC50) in the assay with CCRF-HSB-2 was greater than 100 µg/mL.
In the case of `O=c1[nH]c(=O)n([C@@H]2S[C@H](CO)[C@@H](O)[C@@H]2O)cc1/C=C/Br`, the EC50 with Human alphaherpesvirus 2 was 58 µg/mL (≈ 159 µM); in the assay with Human betaherpesvirus 5, greater than 50 µg/mL; in the assay on Human alphaherpesvirus 1, 0.82 µg/mL (≈ 2.25 µM); in the assay with Human alphaherpesvirus 3, 0.2 µg/mL (≈ 0.548 µM). In the assay with CCRF-HSB-2, the IC50 was greater than 100 µg/mL.
The matching figures for `O=c1[nH]c(=O)n([C@H]2S[C@H](CO)[C@@H](O)[C@@H]2O)cc1/C=C/Br`: greater than 100 µg/mL, greater than 50 µg/mL, greater than 100 µg/mL, greater than 50 µg/mL and greater than 100 µg/mL.
In the same order, the values of `CCc1cn([C@H]2S[C@H](CO)[C@@H](O)[C@@H]2O)c(=O)[nH]c1=O` are greater than 100 µg/mL, greater than 50 µg/mL, greater than 100 µg/mL, greater than 50 µg/mL and greater than 100 µg/mL.
The matching figures for `Nc1ncnc2c1ncn2[C@H]1S[C@H](CO)[C@@H](O)[C@@H]1O`: greater than 100 µg/mL, greater than 50 µg/mL, greater than 100 µg/mL, greater than 50 µg/mL and greater than 100 µg/mL.
As for `Cc1cn([C@@H]2S[C@H](CO)[C@@H](O)[C@@H]2O)c(=O)[nH]c1=O`, the EC50 in the assay with Human alphaherpesvirus 2 was 4.6 µg/mL (≈ 16.8 µM); in the assay with Human betaherpesvirus 5, 44 µg/mL (≈ 160 µM); in the assay on Human alphaherpesvirus 1 it was 0.77 µg/mL (≈ 2.81 µM); in the assay on Human alphaherpesvirus 3 it was 6.6 µg/mL (≈ 24.1 µM). Moreover, the IC50 in the assay with CCRF-HSB-2 was greater than 100 µg/mL.
The matching figures for `O=c1[nH]c(=O)n([C@@H]2S[C@H](CO)[C@@H](O)[C@@H]2O)cc1I`: 13.6 µg/mL (≈ 35.2 µM), greater than 50 µg/mL, 3.5 µg/mL (≈ 9.06 µM), 27.1 µg/mL (≈ 70.2 µM) and greater than 100 µg/mL.
Regarding `Nc1ncnc2c1ncn2[C@@H]1S[C@H](CO)[C@@H](O)[C@@H]1O`, the EC50 worked out at 13.5 µg/mL (≈ 47.7 µM) with Human alphaherpesvirus 2, 1.36 µg/mL (≈ 4.8 µM) with Human betaherpesvirus 5, 18.4 µg/mL (≈ 64.9 µM) in the assay with Human alphaherpesvirus 1 and 1.85 µg/mL (≈ 6.53 µM) in the assay on Human alphaherpesvirus 3. In the assay on CCRF-HSB-2, this compound registered an IC50 of 14.8 µg/mL (≈ 52.2 µM).
In the same order, the values of `Cc1cn([C@H]2S[C@H](CO)[C@@H](O)[C@@H]2O)c(=O)[nH]c1=O` are greater than 100 µg/mL, greater than 50 µg/mL, greater than 100 µg/mL, greater than 50 µg/mL and 42 µg/mL (≈ 153 µM).
In the same order, the values of `CCc1cn([C@@H]2S[C@H](CO)[C@@H](O)[C@@H]2O)c(=O)[nH]c1=O` are 6.5 µg/mL (≈ 22.5 µM), greater than 50 µg/mL, 0.43 µg/mL (≈ 1.49 µM), greater than 50 µg/mL and greater than 100 µg/mL.
The matching figures for `Nc1nc(N)c2ncn([C@@H]3S[C@H](CO)[C@@H](O)[C@@H]3O)c2n1`: 0.4 µg/mL (≈ 1.34 µM), 0.022 µg/mL (≈ 0.0737 µM), 0.52 µg/mL (≈ 1.74 µM), 0.11 µg/mL (≈ 0.369 µM) and 0.2 µg/mL (≈ 0.67 µM).
Consider `Nc1nc2c(ncn2COCCO)c(=O)[nH]1` [ACYCLOVIR], for which the EC50 in the assay on Human alphaherpesvirus 2 was 0.23 µg/mL (≈ 1.02 µM); with Human betaherpesvirus 5 it was 6.9 µg/mL (≈ 30.6 µM); in the assay with Human alphaherpesvirus 1 it was 0.14 µg/mL (≈ 0.622 µM). The compound also came in with an IC50 with CCRF-HSB-2 greater than 100 µg/mL.
For the compound `Nc1ccn([C@@H]2O[C@H](CO)[C@@H](O)[C@@H]2O)c(=O)n1` [CYTARABINE], in the assay on CCRF-HSB-2, the IC50 stood at 0.0086 µg/mL (≈ 0.0354 µM).
Take `Nc1nc2c(ncn2COC(CO)CO)c(=O)[nH]1` [GANCICLOVIR]: the EC50 worked out at 0.039 µg/mL (≈ 0.153 µM) in the assay with Human alphaherpesvirus 2, 0.21 µg/mL (≈ 0.823 µM) with Human betaherpesvirus 5, 0.016 µg/mL (≈ 0.0627 µM) in the assay with Human alphaherpesvirus 1 and 0.21 µg/mL (≈ 0.823 µM) with Human alphaherpesvirus 3. In addition, the IC50 in the assay with CCRF-HSB-2 is 17 µg/mL (≈ 66.6 µM).
Regarding `O=c1[nH]c(=O)n([C@@H]2O[C@H](CO)[C@@H](O)[C@@H]2O)cc1/C=C/Br` [SORIVUDINE], the EC50 in the assay on Human alphaherpesvirus 2 was 62 µg/mL (≈ 178 µM); with Human betaherpesvirus 5, greater than 50 µg/mL; with Human alphaherpesvirus 1, 0.036 µg/mL (≈ 0.103 µM); in the assay on Human alphaherpesvirus 3 it was 0.0013 µg/mL (≈ 0.00372 µM). Further, the IC50 in the assay with CCRF-HSB-2 is greater than 100 µg/mL.
In the same order, the values of `Nc1ncnc2c1ncn2[C@@H]1O[C@H](CO)[C@@H](O)[C@@H]1O` [VIDARABINE] are 6.6 µg/mL (≈ 24.7 µM), 6.45 µg/mL (≈ 24.1 µM), 17.1 µg/mL (≈ 64 µM), 1.17 µg/mL (≈ 4.38 µM) and 12.9 µg/mL (≈ 48.3 µM).
